Results published in paper PMC5069578 (Journal of Clinical Pharmacology, 2016).
Where a name gives a salt, the structure may show the parent alone. Read-outs that look alike come from different tables or passages of the source.

How the values were obtained:
[1] = under physiological conditions; cited from earlier work
[2] = assay type: in vivo, human; conditions: for half-life / AUC(0-t) / Cmax / Tmax: human, plasma, 4 mg; for half-life: oral, Geometric mean (%CV) terminal half-life, N = 4; for AUC(0-t) / Cmax / Tmax: po, single 4-mg oral dose, n = 15; for AUC(0-t): Geometric mean AUC0-216 (%CV); for Cmax: Geometric mean Cmax (%CV); for Tmax: Median Tmax (range)
How it was run: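 Randomized 2-period, 2-sequence crossover: 4-mg immediate-release capsule on day 1 and day 15, either fasted (~10 h overnight) or fed (high-fat meal begun ≥30 min predose), alternating between periods; no food 4 h postdose. Plasma sampled predose to 216 h, LC-MS/MS (linear 0.5–500 ng/mL). Noncompartmental parameters; log AUC0-216 and Cmax by ANOVA (treatment, sequence, period fixed; patient-within-sequence random), back-transformed LS-mean ratios with 90% CIs.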

[3] = Biopharmaceutics Classification System; assay type: physicochemical; conditions: from solubility and permeability
[4] = cited from earlier work
[5] = ref Takeda, data on file; cited from earlier work
[6] = ref Takeda, data on file; cited from earlier work; remark: listed apart in the source
Safety and tolerability = assay type: in vivo, human
How it was run: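 Adverse events recorded throughout treatment and up to 30 days after last dose or start of subsequent antineoplastic therapy, graded by NCI CTCAE v4.03. Safety population comprised all patients given at least 1 dose of test compound (single 4-mg oral doses on days 1 and 15, fasted/fed crossover).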

[7] = healthy volunteers and patients with advanced solid tumors; cited from earlier work
[8] = fed vs fasted, ANOVA on log-transformed values

## CC(C)C[C@H](NC(=O)CNC(=O)c1cc(Cl)ccc1Cl)B1OC(=O)C(CC(=O)O)(CC(=O)O)O1 [ixazomib citrate]
[1]
  Hydrolysis to the biologically active boronic acid, ixazomib: rapid hydrolysis

## CC(C)C[C@H](NC(=O)CNC(=O)c1cc(Cl)ccc1Cl)B(O)O [ixazomib]
[2]; ANOVA analysis, period 2 (day 15) vs period 1 (day 1)
  Ratio of period 2 AUC to period 1 AUC (period effect): 2.21
[2]; fed vs fasted
  Delay of median Tmax under fed conditions compared with fasted state: approximately 3 hours
  Reduction in peak plasma concentration (Cmax): 69%
  Reduction in total systemic exposure (AUC): 28%
[2]; [8]
  Least-squares geometric mean ratio (90%CI) of AUC0-216 (test/reference): 0.72 (0.58‐0.89)
  Least-squares geometric mean ratio (90%CI) of Cmax (test/reference): 0.31 (0.21‐0.45)
[2]; day 1, fasted
  half-life: 189 h
[2]; day 1, fed
  half-life: 198 h
[2]; fasted (reference)
  AUC(0-t): 1470 ng·h/mL
  Cmax: 77 ng/mL
[2]; fed (test)
  AUC(0-t): 999 ng·h/mL
  Cmax: 22.8 ng/mL
[2]; fasted (reference), immediate-release capsule
  Tmax: 1.02 h
[2]; fed (test, high-calorie high-fat meal)
  Tmax: 4 h
[3]
  Biopharmaceutics Classification System (BCS) class: class 3
[4]; 226 adult cancer patients, immediate-release capsules, estimated
  Absolute oral bioavailability: 60%
[4]
  Dose and time dependence of PK: dose‐ and time‐independent PK
[5]
  Solubility: highly soluble
[6]
  Permeability: moderate
Safety and tolerability; 3 on-study deaths
  On-study deaths considered related to ixazomib: None
Safety and tolerability; 24 patients
  Drug-related, reversible grade 1 peripheral neuropathy: 1 case
  Patients with TEAEs resulting in dose reduction: 4%
  Patients with any-grade drug-related TEAEs: 83%
  Patients with any-grade drug-related fatigue: 25%
  Patients with any-grade drug-related nausea: 50%
  Patients with any-grade drug-related vomiting: 58%
  Patients with at least 1 grade ≥3 TEAE: 54%
  Patients with at least 1 grade ≥3 drug-related TEAE: 21%
  Patients with drug-related serious AE: 8%
  Patients with grade ≥3 drug-related anemia: 8%
  Patients with grade ≥3 drug-related dehydration: 4%
  Patients with grade ≥3 drug-related fatigue: 4%
  Patients with grade ≥3 drug-related peripheral edema: 4%
  Patients with grade ≥3 drug-related vomiting: 4%
  Patients with vomiting leading to dose modification: 8%
Safety and tolerability; safety population N = 24
  AE leading to discontinuation: 7 (29) n (%)
  Any AE: 24 (100) n (%)
  Any drug-related AE: 20 (83) n (%)
  Any drug-related grade ≥3 AE: 5 (21) n (%)
  Any drug-related serious AE: 2 (8) n (%)
  Any grade ≥3 AE: 13 (54) n (%)
  Any serious AE: 12 (50) n (%)
  Any-grade drug-related AE: anemia: 4 (17) n (%)
  Any-grade drug-related AE: asthenia: 2 (8) n (%)
  Any-grade drug-related AE: chills: 2 (8) n (%)
  Any-grade drug-related AE: constipation: 2 (8) n (%)
  Any-grade drug-related AE: decreased appetite: 3 (13) n (%)
  Any-grade drug-related AE: diarrhea: 3 (13) n (%)
  Any-grade drug-related AE: fatigue: 6 (25) n (%)
  Any-grade drug-related AE: nausea: 12 (50) n (%)
  Any-grade drug-related AE: thrombocytopenia: 2 (8) n (%)
  Any-grade drug-related AE: vomiting: 14 (58) n (%)
  Any-grade drug-related AE: weight loss: 4 (17) n (%)
  Grade ≥3 drug-related AE: anemia: 2 (8) n (%)
  Grade ≥3 drug-related AE: dehydration: 1 (4) n (%)
  Grade ≥3 drug-related AE: fatigue: 1 (4) n (%)
  Grade ≥3 drug-related AE: peripheral edema: 1 (4) n (%)
  Grade ≥3 drug-related AE: vomiting: 1 (4) n (%)
  On-study deaths: 3 (13) n (%)
Safety and tolerability; safety population N = 24, includes follicular rash, intermittent dark skin lesion, macular rash, maculopapular rash, pruritus
  Any-grade drug-related AE: rash: 5 (21) n (%)

## CS(=O)(=O)CCNCc1ccc(-c2ccc3ncnc(Nc4ccc(OCc5cccc(F)c5)c(Cl)c4)c3c2)o1 [lapatinib]
[7]
  Change in bioavailability when administered with a high-fat breakfast: large increases
